Hits are enriched below; roughly 4.6% of the tested compounds scored in any of these assays.
OX1R antag-1: blocks the human orexin 1 receptor | O43613 | OX1R-expressing cells, FRET antagonist read-out | inhibition, % at 6.6 µM | 330,000 tested, 1.8% active | AID 485270; in the data active = inhibition mostly above about 38%, no sharp cut-off; inactive = mostly below about 40%;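 note: 0% = agonist challenge alone and 100% = reference antagonist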
CHO parental Ca: signal in parental CHO cells, OX1R antagonist counter-screen; parental CHO-K1, ATP-induced calcium, Fluo-8 fluorescence; inhibition, % at 5.6 µM; 330,000 tested, 0.63% active; AID 463079;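 active = inhibition above that plate's mean sample inhibition plus 3 SD, cut at about 26% in these data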;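 note: 0% = ATP-challenged DMSO wells and 100% = DMSO wells without ATP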
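material = parental CHO cells | also added = ATP as calcium-mobilizing challenge | dosing = single point at 5.6 µM | detection = intracellular calcium via Fluo-8 no-wash fluorescent dye | read-out = % inhibition | benchmarks = low control ATP plus DMSO, high control DMSO only | repeats = one well per compound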
GPR7 antag: antagonists of human GPR7 (neuropeptides B/W receptor 1); P48145; GPR7-expressing cells, fluorescence antagonist assay; inhibition, % at 4.4 µM; 290,000 tested, 1.1% active; in the data active = inhibition above about 16%, passing the limit was not always enough;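 note: cells stimulated with the agonist NPW; 0% = agonist with vehicle and 100% = vehicle without agonist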
Target sequence (P48145 whole entry, looked up): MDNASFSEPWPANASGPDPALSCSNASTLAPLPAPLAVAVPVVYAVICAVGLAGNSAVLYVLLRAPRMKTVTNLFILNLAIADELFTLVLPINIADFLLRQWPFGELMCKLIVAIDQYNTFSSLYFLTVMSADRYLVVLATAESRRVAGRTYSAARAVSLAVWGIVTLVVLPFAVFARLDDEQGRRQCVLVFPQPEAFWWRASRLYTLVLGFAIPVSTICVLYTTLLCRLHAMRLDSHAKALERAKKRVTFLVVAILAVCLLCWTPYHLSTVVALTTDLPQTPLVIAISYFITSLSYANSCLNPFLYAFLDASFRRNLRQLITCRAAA
TAAR1 antag: antagonists of human TAAR1; CHO RD-HGA16 TAAR1, Fluo-8 calcium fluorescence, antagonist; 360,000 tested, 1.5% active; inhibition, % at 3 µM;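 active = inhibition above a per-plate cutoff, the mean inhibition of test compounds on that plate plus 3 SD, cut at about 49% in these data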;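 note: 0% = DMSO plus EC80 beta-PEA response and 100% = DMSO alone without agonist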
Target sequence (Q96RJ0 whole entry, looked up): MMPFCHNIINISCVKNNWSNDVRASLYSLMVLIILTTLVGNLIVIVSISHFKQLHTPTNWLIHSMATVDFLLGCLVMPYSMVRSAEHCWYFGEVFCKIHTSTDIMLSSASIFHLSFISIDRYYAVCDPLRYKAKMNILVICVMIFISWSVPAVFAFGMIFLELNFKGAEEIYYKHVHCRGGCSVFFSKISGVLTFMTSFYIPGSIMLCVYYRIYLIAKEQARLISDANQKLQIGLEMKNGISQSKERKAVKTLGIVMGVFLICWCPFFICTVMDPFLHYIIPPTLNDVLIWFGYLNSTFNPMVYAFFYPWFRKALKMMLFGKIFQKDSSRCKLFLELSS
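test system = CHO RD-HGA16 cells bearing hTAAR1 | replication = singlicate | controls = DMSO-only wells and EC80 β-PEA-stimulated wells | reagent = EC80 β-phenethylamine stimulus | read-out basis = percent inhibition of PEA-evoked calcium signal, max/basal emission ratio | schedule = seeding 17-24 h prior, 75-min 37 °C, 30-min RT dye loading | signal = kinetic Fluo-8 calcium fluorescence measurement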
TAAR1 ag: agonists of human TAAR1. 360,000 tested, 0.99% active. CHO RD-HGA16 TAAR1, Fluo-8 calcium fluorescence; vehicle wells 0%, saturating PEA agonist 100%. activation, % at 3 µM;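 active = activation above the mean activation of all test compounds in the run plus 3 SD, cut at about 38% in these data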
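Assay system – CHO-derived RD-HGA16 cells with stable Gα16 and human TAAR1 · Compound dosing – one-point dosing at 3 µM (nominal) · Incubation – 17-24 h seeding, 75 min 37 °C dye, 30 min RT · Measured by – kinetic Fluo-8 calcium fluorescence · Control set – DMSO vehicle as 0%, PEA at EC100 as 100% · Repeats – single well for each compound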
OX1R antag-2: blocks the human orexin 1 receptor; CHO/OX1R cells, Fluo-8 calcium fluorescence, orexin A; inhibition, % at 5 µM; 330,000 tested, 0.43% active; AID 434989;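 active = inhibition above its plate's threshold, mean inhibition of all tested compounds on the plate plus 3 SD, cut at about 37% in these data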;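 note: 0% = orexin A challenge wells and 100% = SB-334867-A antagonist wells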
TAAR1 ag confirm: human TAAR1 agonism, confirmed; shares compounds with TAAR1 ag; CHO RD-HGA16 TAAR1, Fluo-8 calcium fluorescence; scaled: DMSO 0%, maximal phenethylamine 100%; activation, % at 3 µM; 2,400 tested, 82% active; AID 651783;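 active = activation above a cutoff set at the run's mean compound activation plus 3 SD, cut at about 39% in these data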
Ga16 nonsel ag: counter-screen for TAAR1 agonists: nonselective agonists in parental cells; CHO-Ga16 parental, Fluo-8 calcium fluorescence; normalized to maximal ATP response, DMSO zero; 2,400 tested, 50% active; shares compounds with TAAR1 ag; activation, % at 3 µM;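 active = activation above the run cutoff, the mean activation over all tested wells plus 3 SD, cut at about 12% in these data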;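 note: 0% = DMSO wells and 100% = maximal ATP response on the peak over basal ratio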
TAAR1 desensitize: human TAAR1 agonist that also desensitizes the receptor; shares compounds with TAAR1 ag; CHO RD-HGA16 hTAAR1, Fluo-8 calcium, beta-PEA response inhibition; inhibition, % at 3 µM; 2,400 tested, 46% active; AID 651951;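 active = inhibition above the run cutoff, the mean inhibition of all test compounds plus 3 SD, cut at about 49% in these data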;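 note: beta-PEA stimulus applied at its EC80; loss of beta-PEA calcium signal after compound pretreatment read as receptor desensitization; 0% = DMSO with beta-PEA at EC80 and 100% = DMSO alone without agonist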
Ga16 nonsel ant: nonselective Ga16 antagonism, counter-screen | inhibition, % at 3 µM | shares compounds with TAAR1 ag | 2,400 tested, 39% active | AID 651952 | CHO-Ga16 ATP-induced calcium, Fluo-8 fluorescence;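 active = inhibition above the plate's mean compound inhibition plus 3 SD, computed per plate, cut at about 22% in these data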;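 note: 0% = EC80 ATP with DMSO and 100% = DMSO wells without ATP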
Starred values were filed as active, the others as inactive.

How did C=CCNc1ncnc2c1ncn2[C@H]1CN(CCN2CCOCC2)C[C@@H](CO)O1 do in these assays?
TAAR1 antag: -5.7; TAAR1 ag: 1.5

Results for OC(c1cc(-c2ccc(C(F)(F)F)cc2)nc(C(F)(F)F)c1)C1CCCCN1 (configuration not stated) ?
OX1R antag-1: -15.9; CHO parental Ca: 8.5; GPR7 antag: 42.0*; TAAR1 antag: 48.3; TAAR1 ag: 81.9*; OX1R antag-2: -2.4; TAAR1 ag confirm: 81.6*; Ga16 nonsel ag: 61.7*; TAAR1 desensitize: 69.1*; Ga16 nonsel ant: 69.7*

How did COc1cccc(C=NNC(=S)NC2CC3CCC2C3)c1O (configuration not stated) do in these assays?
TAAR1 antag: -20.3; TAAR1 ag: -0.4

What do the screens show for `O=Cc1ccc(-n2cccn2)cc1`?
OX1R antag-1: 0.8; CHO parental Ca: 3.1; GPR7 antag: -7.8; TAAR1 antag: 64.9*; TAAR1 ag: 322.9*; OX1R antag-2: 7.7; TAAR1 ag confirm: -0.3; Ga16 nonsel ag: 2.9; TAAR1 desensitize: 2.9; Ga16 nonsel ant: 4.4

How did CC1(C(=O)NS(=O)(=O)C2CC2)CCCN(C(=O)c2cc3ccccc3s2)C1 (configuration not stated) do in these assays?
TAAR1 antag: -3.0; TAAR1 ag: 0.1

What do the screens show for `CC(=O)NC(c1cccc(F)c1)c1nc(-c2csc3ccccc23)cs1` (configuration not stated)?
TAAR1 antag: -36.6; TAAR1 ag: 7.7

What do the screens show for `COc1ccccc1Nc1ncc(C(=O)N2CCC(C(N)=O)CC2)c2ccccc12`?
OX1R antag-1: 13.2; CHO parental Ca: -5.9; GPR7 antag: -15.1; TAAR1 antag: 11.3; TAAR1 ag: 10.2; OX1R antag-2: -7.5

How did CCC(C)Sc1ccc(-c2nc3ccccn3c2NCc2ccccc2)cc1OC (configuration not stated) do in these assays?
OX1R antag-1: 15.5; CHO parental Ca: -9.1; OX1R antag-2: 4.8

Results for OC(CNCCc1ccc(Cl)cc1)COCc1ccco1 (configuration not stated) ?
OX1R antag-1: 14.3; CHO parental Ca: -20.8; GPR7 antag: -1.7; TAAR1 antag: 2.2; TAAR1 ag: 56.0*; OX1R antag-2: -16.7; TAAR1 ag confirm: 67.1*; Ga16 nonsel ag: 0.9; TAAR1 desensitize: 26.0; Ga16 nonsel ant: 6.5

Results for CC(C)(C)c1ccc(OCCCNCc2ccccc2)cc1 ?
OX1R antag-1: 5.8; CHO parental Ca: -3.1; GPR7 antag: 3.2; TAAR1 antag: -5.3; TAAR1 ag: 73.6*; OX1R antag-2: -16.5; TAAR1 ag confirm: 69.2*; Ga16 nonsel ag: 33.4*; TAAR1 desensitize: 35.3; Ga16 nonsel ant: 20.7

Results for CN(C[C@@H](Cc1cccc2ccccc12)N(C[C@H](Cc1ccccc1)N(CCc1ccccc1)N=O)N=O)N=O ?
OX1R antag-1: 33.9; CHO parental Ca: -17.8; GPR7 antag: -4.6; TAAR1 antag: 7.9; TAAR1 ag: 50.9*; OX1R antag-2: -30.3; TAAR1 ag confirm: 76.5*; Ga16 nonsel ag: 3.5; TAAR1 desensitize: 18.1; Ga16 nonsel ant: 7.9

What do the screens show for `Cc1cccc(CCNC(=O)CCS(=O)(=O)c2cc3c(cc2C)NC(=O)CO3)c1`?
OX1R antag-1: 14.8; CHO parental Ca: -10.8; GPR7 antag: -3.0; TAAR1 antag: -25.6; TAAR1 ag: 33.5; OX1R antag-2: -19.2

What do the screens show for `O=C(NCc1ccccc1)N1CCN(c2ccc(F)cc2)CC1`?
OX1R antag-1: 18.4; CHO parental Ca: -0.8; GPR7 antag: -11.3; TAAR1 antag: -8.8; TAAR1 ag: 2.3; OX1R antag-2: -17.6

Results for CSCC[C@H](NC(=O)COc1ccc(Cl)cc1)C(=O)N1CCC2(CC1)NCCc1[nH]cnc12 ?
OX1R antag-1: -3.9; CHO parental Ca: -20.4; GPR7 antag: -3.2; TAAR1 antag: 2.6; TAAR1 ag: 52.0*; OX1R antag-2: -12.4; TAAR1 ag confirm: 0.9; Ga16 nonsel ag: 0.1; TAAR1 desensitize: -3.8; Ga16 nonsel ant: -4.6

How did O=[N+]([O-])c1ccc(CN2[C@H](COCc3ccccc3)[C@@H](N3CCCC3)CS2(=O)=O)cc1 do in these assays?
TAAR1 antag: 12.2; TAAR1 ag: 0.7

How did CC1=NN(c2ccccc2)C(=O)/C1=C\C=C1/N(C)c2ccccc2C1(C)C do in these assays?
OX1R antag-1: 24.1; CHO parental Ca: 28.1*; GPR7 antag: 14.5; TAAR1 antag: 50.5*; TAAR1 ag: 84.4*; OX1R antag-2: 41.6*; TAAR1 ag confirm: 66.9*; Ga16 nonsel ag: 44.6*; TAAR1 desensitize: 57.3*; Ga16 nonsel ant: 49.0*

How did Fc1ccc(Nc2nc(NCc3ccco3)c3ccccc3n2)cc1 do in these assays?
OX1R antag-1: 3.9; CHO parental Ca: 9.2; GPR7 antag: 2.8; TAAR1 antag: 42.8; TAAR1 ag: 70.2*; OX1R antag-2: 16.9; TAAR1 ag confirm: 39.5*; Ga16 nonsel ag: 22.6*; TAAR1 desensitize: 49.1*; Ga16 nonsel ant: 39.4*

What do the screens show for `CCOC(=O)CN1C(=O)N(c2ccc(OC)cc2)[C@H]2CC3c4ccccc4C[C@]3(C)[C@@H](C(=O)N(C)C3CCCCC3)C[C@H]21` (some centres not stated)?
TAAR1 antag: -10.1; TAAR1 ag: 1.3

Results for c1ccc2c(CC3=NCCN3)cccc2c1 ?
OX1R antag-1: 9.3; CHO parental Ca: 4.9; GPR7 antag: 2.1; TAAR1 antag: 74.4*; TAAR1 ag: 96.8*; OX1R antag-2: -9.7; TAAR1 ag confirm: 95.3*; Ga16 nonsel ag: 9.7; TAAR1 desensitize: 90.4*; Ga16 nonsel ant: -1.3

High-throughput results deposited in PubChem BioAssay by The Scripps Research Institute Molecular Screening Center.
